# Assays:
# [1] = biological target: T1, Retinoic acid receptor RXR-beta (Homo sapiens, UniProt P28702); assay: Binding affinity to RXRbeta
# T1 sequence (P28702 whole entry): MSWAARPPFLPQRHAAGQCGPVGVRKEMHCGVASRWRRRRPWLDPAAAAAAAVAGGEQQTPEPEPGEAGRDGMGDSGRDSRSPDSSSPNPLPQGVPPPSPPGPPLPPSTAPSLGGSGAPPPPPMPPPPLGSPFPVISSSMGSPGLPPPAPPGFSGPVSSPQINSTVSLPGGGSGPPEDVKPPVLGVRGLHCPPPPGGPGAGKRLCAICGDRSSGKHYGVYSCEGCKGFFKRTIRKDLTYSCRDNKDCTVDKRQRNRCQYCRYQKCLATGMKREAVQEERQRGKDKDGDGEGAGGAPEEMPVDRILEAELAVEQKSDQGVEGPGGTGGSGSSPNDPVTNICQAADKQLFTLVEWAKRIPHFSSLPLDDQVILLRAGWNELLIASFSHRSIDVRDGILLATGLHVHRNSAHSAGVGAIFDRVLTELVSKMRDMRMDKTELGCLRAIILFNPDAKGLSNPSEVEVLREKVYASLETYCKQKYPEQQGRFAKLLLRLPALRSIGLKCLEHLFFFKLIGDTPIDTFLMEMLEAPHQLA
# [2] = biological target: T2, Retinoic acid receptor RXR-alpha (Homo sapiens, UniProt P19793); assay: Transactivation of RXRalpha in CV1 cells by cotransfection assay; assay type: functional, cell-based, CV-1
# T2 sequence (P19793 whole entry): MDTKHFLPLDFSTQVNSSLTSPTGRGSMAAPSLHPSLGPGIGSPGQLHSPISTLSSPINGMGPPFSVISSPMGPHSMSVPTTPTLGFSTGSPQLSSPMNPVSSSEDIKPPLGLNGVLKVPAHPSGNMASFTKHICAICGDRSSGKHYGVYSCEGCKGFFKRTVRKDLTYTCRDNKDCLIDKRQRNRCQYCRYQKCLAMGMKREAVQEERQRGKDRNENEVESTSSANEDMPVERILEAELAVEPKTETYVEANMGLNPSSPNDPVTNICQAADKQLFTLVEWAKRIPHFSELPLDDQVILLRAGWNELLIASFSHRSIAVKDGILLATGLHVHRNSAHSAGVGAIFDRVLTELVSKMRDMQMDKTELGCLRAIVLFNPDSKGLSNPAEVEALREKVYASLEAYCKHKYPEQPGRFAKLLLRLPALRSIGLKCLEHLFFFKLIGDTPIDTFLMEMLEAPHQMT
# Procedure, shortened: (§1)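 EC50 taken from a full dose–response curve. Retinoid activity was normalized to the response to ATRA (all-trans retinoic acid). Potency (EC50) is the retinoid concentration that gives 50% of the maximal observed response.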
# [3] = biological target: T2, Retinoic acid receptor RXR-alpha; assay: Binding affinity to RXRalpha
# [4] = biological target: T3, Retinoic acid receptor RXR-gamma (Homo sapiens, UniProt P48443); assay: Binding affinity to RXRgamma
# T3 sequence (P48443 whole entry): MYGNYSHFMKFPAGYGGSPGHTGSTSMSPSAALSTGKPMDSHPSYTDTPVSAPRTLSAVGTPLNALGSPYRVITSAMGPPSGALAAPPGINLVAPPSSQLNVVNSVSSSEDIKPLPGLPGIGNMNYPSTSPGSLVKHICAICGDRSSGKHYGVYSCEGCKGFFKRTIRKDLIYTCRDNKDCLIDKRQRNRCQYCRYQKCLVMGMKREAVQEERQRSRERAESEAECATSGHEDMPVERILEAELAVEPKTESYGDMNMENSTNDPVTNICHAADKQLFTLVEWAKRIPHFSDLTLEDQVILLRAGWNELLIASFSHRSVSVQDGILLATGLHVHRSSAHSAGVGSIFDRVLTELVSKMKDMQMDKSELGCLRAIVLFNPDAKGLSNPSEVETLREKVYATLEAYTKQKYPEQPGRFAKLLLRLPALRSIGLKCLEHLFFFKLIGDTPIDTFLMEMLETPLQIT
# [5] = biological target: T1, Retinoic acid receptor RXR-beta; assay: Transactivation of RXRbeta in CV1 cells by cotransfection assay; assay type: functional, cell-based, CV-1; procedure, shortened: as §1
# [6] = biological target: T3, Retinoic acid receptor RXR-gamma; assay: Transactivation of RXRgamma in CV1 cells by cotransfection assay; assay type: functional, cell-based, CV-1; procedure, shortened: as §1
Ki ([1]; read-out: Ki),EC50 ([2]; read-out: EC50),Ki ([3]; read-out: Ki),Ki ([4]; read-out: Ki),EC50 ([5]; read-out: EC50),EC50 ([6]; read-out: EC50),Ki [1],EC50 ([2]; cv-1),Ki [3],Ki [4],EC50 ([5]; cv-1),EC50 ([6]; cv-1),SMILES
24 nM,221 nM,31 nM,35 nM,235 nM,231 nM,,,,,,,CCN(C/C=C/C(C)=C/C(=O)O)c1cc(C(C)(C)C)cc(C(C)(C)C)c1
301 nM,252 nM,67 nM,121 nM,216 nM,262 nM,,,,,,,CC(/C=C/CN(c1cc(C(C)(C)C)cc2c1CCC2(C)C)C(C)C)=C\C(=O)O
88 nM,378 nM,37 nM,131 nM,95 nM,322 nM,,,,,,,CC(/C=C/CN(C)c1cc(C(C)(C)C)cc(C(C)(C)C)c1)=C\C(=O)O
,,,,,,Not Active,Not Active,Not Active,Not Active,Not Active,Not Active,CC(/C=C/C(=O)N(Cc1ccccc1)c1cc(C(C)(C)C)cc(C(C)(C)C)c1)=C\C(=O)O
12 nM,22 nM,8 nM,10 nM,21 nM,19 nM,,,,,,,CCCN(C/C=C/C(C)=C/C(=O)O)c1cc(C(C)(C)C)cc2c1CCC2(C)C
126 nM,,122 nM,221 nM,,35 nM,,Not Active,,,Not Active,,CCCCCCCCN(C/C=C/C(C)=C/C(=O)O)c1cc(C(C)(C)C)cc(C(C)(C)C)c1
327 nM,,254 nM,309 nM,,,,Not Active,,,Not Active,Not Active,CC(C)=CCN(C/C=C/C(C)=C/C(=O)O)c1cc(C(C)(C)C)cc2c1CCC2(C)C
34 nM,99 nM,17 nM,38 nM,69 nM,63 nM,,,,,,,CCCN(C/C=C/C(C)=C/C(=O)O)c1cc(C(C)(C)C)cc(C(C)(C)C)c1
,,529 nM,,,,Not Active,Not Active,,Not Active,Not Active,Not Active,CC(/C=C/CNc1cc(C(C)(C)C)cc(C(C)(C)C)c1)=C\C(=O)O
,,,,,,Not Active,Not Active,Not Active,Not Active,Not Active,Not Active,CC(/C=C/C(=O)Nc1cc(C(C)(C)C)cc(C(C)(C)C)c1)=C\C(=O)O
238 nM,,121 nM,207 nM,,,,Not Active,,,Not Active,Not Active,CC(/C=C/CN(Cc1ccccc1)c1cc(C(C)(C)C)cc(C(C)(C)C)c1)=C\C(=O)O
605 nM,1000 nM,644 nM,299 nM,151 nM,669 nM,,,,,,,CCCN(C(=O)/C=C/C(C)=C/C(=O)O)c1cc(C(C)(C)C)cc(C(C)(C)C)c1

# The remaining lines, values behind:
SMILES,Ki ([1]; read-out: Ki),EC50 ([2]; read-out: EC50),Ki ([3]; read-out: Ki),Ki ([4]; read-out: Ki),EC50 ([5]; read-out: EC50),EC50 ([6]; read-out: EC50),Ki [1],EC50 ([2]; cv-1),Ki [3],Ki [4],EC50 ([5]; cv-1),EC50 ([6]; cv-1)
CCCN(C/C=C/C(C)=C/C(=O)O)c1cc2c(cc1C)C(C)(C)CCC2(C)C,161 nM,231 nM,18 nM,211 nM,212 nM,223 nM,,,,,,
CC(/C=C/[C@@H]1CCCN1c1ccc2c(c1)C(C)(C)CCC2(C)C)=C\C(=O)O,63 nM,179 nM,21 nM,100 nM,161 nM,147 nM,,,,,,
CC(/C=C/CN(CC1CC1)c1cc(C(C)(C)C)cc2c1CCC2(C)C)=C\C(=O)O,105 nM,123 nM,63 nM,150 nM,98 nM,100 nM,,,,,,
CC(/C=C/[C@H]1CCCN1c1ccc2c(c1)C(C)(C)CCC2(C)C)=C\C(=O)O,188 nM,,103 nM,202 nM,1290 nM,1260 nM,,Not Active,,,,
CCN(C/C=C/C(C)=C/C(=O)O)c1ccc2c(c1)C(C)(C)CCC2(C)C,185 nM,216 nM,103 nM,162 nM,239 nM,128 nM,,,,,,
CCCCN(C/C=C/C(C)=C/C(=O)O)c1cc(C(C)(C)C)cc2c1CCC2(C)C,60 nM,53 nM,21 nM,31 nM,52 nM,50 nM,,,,,,
CCCN(C/C=C/C(C)=C/C(=O)O)c1ccc2c(c1)C(C)(C)CCC2(C)C,72 nM,152 nM,47 nM,110 nM,206 nM,170 nM,,,,,,
CCN(C/C=C/C(C)=C/C(=O)O)c1cc2c(cc1C)C(C)(C)CCC2(C)C,152 nM,64 nM,42 nM,99 nM,117 nM,125 nM,,,,,,
CCCN(C/C=C/C(C)=C/C(=O)O)c1cc2c(cc1OC)C(C)(C)CCC2(C)C,721 nM,400 nM,257 nM,576 nM,169 nM,,,,,,,Not Active

# From ChEMBL document CHEMBL1146995, “Aza-retinoids as novel retinoid X receptor-specific agonists” (Bioorg Med Chem Lett, 2006)
